Activity calls are given as the source filed them. The calls are words filed in the database; no cut-off is given here.
What was measured:
MCF-10A [1] = assay: Induction of apoptosis in human MCF10A cells assessed as late apoptotic cells at 2 times IC50 after 24 hrs by annexin V-FITC/propidium iodide staining-based flow cytometry method (reference value: 3.81%); type: cell-based
HCT-116 [2] = assay: Induction of apoptosis in human HCT116 cells accumulation of cleaved caspase-9 level at 2 times IC50 after 8 hrs by Western blot analysis; type: functional, cell-based
Outline: (§1)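 Whole lysates in SDS/β-mercaptoethanol sample buffer run on 4–18% gradient SDS-PAGE and transferred to PVDF. Blocked in 5% milk/PBST, primary antibodies overnight at 4 °C, HRP secondaries 1 h. β-actin served as loading reference.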

HCT-116 [3] = assay: Cell cycle arrest in human HCT116 cells assessed as increase in accumulation of cells at sub-G1 phase after 24 hrs by propidium iodide staining-based flow cytometry method; type: functional
HCT-116 [4] = assay: Cytotoxicity against human HCT116 cells assessed as reduction in cell viability after 72 hrs by MTS assay; type: functional, cell-based; conditions: HCT-116, 72 h
Outline: (§2)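 Cells kept in DMEM with 10% FBS at 37 °C, 5% CO2. Proliferation read by MTS (CellTiter 96 AQueous One) 72 h after exposure across a concentration range. IC50 is the concentration giving 50% proliferation inhibition. Triplicate wells, three independent experiments, mean ± SD.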

HT-29 = assay: Cytotoxicity against human HT-29 cells assessed as reduction in cell viability after 72 hrs by MTS assay; type: functional, cell-based; conditions: HT-29, 72 h
Outline: (§3)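 MTS (CellTiter 96 AQueous One) proliferation read after 72 h of exposure across a concentration range. IC50 is the concentration giving 50% proliferation inhibition. Triplicate determinations in three independent experiments, mean ± SD.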

MCF-10A [5] = assay: Induction of apoptosis in human MCF10A cells assessed as necrotic cells at 2 times IC50 after 24 hrs by annexin V-FITC/propidium iodide staining-based flow cytometry method (reference value: 0.57%); type: cell-based
HCT-116 [6] = assay: Induction of apoptosis in human HCT116 cells accumulation of cleaved caspase-3 level at 2 times IC50 after 12 hrs by Western blot analysis; type: functional, cell-based; outline: as §1
MCF-10A [7] = assay: Cytotoxicity against human MCF10A cells assessed as reduction in cell viability after 72 hrs by MTS assay; type: cell-based; outline: as §3
MCF-10A [8] = assay: Induction of apoptosis in human MCF10A cells assessed as early apoptotic cells at 1 times IC50 after 24 hrs by annexin V-FITC/propidium iodide staining-based flow cytometry method (reference value: 0.20%); type: cell-based
MCF7 [9] = assay: Cytotoxicity against human MCF7 cells assessed as reduction in cell viability after 72 hrs by MTS assay; type: functional, cell-based; conditions: MCF7, 72 h; outline: as §2
HCT-116 [10] = assay: Induction of reactive oxygen species generation in human HCT116 cells assessed as increase in mitochondrial superoxide generation at 1 to 2 times IC50 after 24 hrs by MitoSOX red dye-based fluorescence microscopic analysis; type: functional, cell-based
HCT-116 [11] = assay: Cytotoxicity against human HCT116 cells assessed as reduction in cell viability at 20 uM after 72 hrs by MTS assay relative to control; type: functional
Outline: (§4)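 Cells grown in DMEM with 10% FBS at 37 °C, 5% CO2, exposed to 20 μM for 72 h. Proliferation read by MTS and inhibition expressed relative to vehicle. ≥50% inhibition counted as active. Triplicate wells, three independent experiments.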

HCT-116 [12] = assay: Induction of mitochondrial membrane depolarization in human HCT116 cells at 2 times IC50 after 24 hrs by JC-1 staining based fluorescence microscopic analysis; type: functional, cell-based
Outline: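 HCT-116 cells exposed at 2× IC50 for 24 h, washed, then stained with JC-1 in fresh medium for 20 min at 37 °C and rinsed. Red aggregates and green monomers imaged by fluorescence microscopy at 40×.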

HCT-116 [13] = assay: Induction of apoptosis in human HCT116 cells assessed as late apoptotic cells at 2 times IC50 after 24 hrs by annexin V-FITC/propidium iodide staining-based flow cytometry method (reference value: 5.4%); type: functional
MDA-MB-231 = assay: Cytotoxicity against human MDA-MB-231 cells assessed as reduction in cell viability after 72 hrs by MTS assay; type: functional, cell-based; conditions: MDA-MB-231, 72 h; outline: as §3
HCT-116 [14] = assay: Induction of apoptosis in human HCT116 cells assessed as necrotic cells at 1 times IC50 after 24 hrs by annexin V-FITC/propidium iodide staining-based flow cytometry method (reference value: 4.8%); type: functional
HCT-116 [15] = assay: Induction of apoptosis in human HCT116 cells assessed as late apoptotic cells at 1 times IC50 after 24 hrs by annexin V-FITC/propidium iodide staining-based flow cytometry method (reference value: 5.4%); type: functional
A549 = assay: Cytotoxicity against human A549 cells assessed as reduction in cell viability after 72 hrs by MTS assay; type: functional, cell-based; conditions: A549, 72 h; outline: as §3
HCT-116 [16] = assay: Induction of apoptosis in human HCT116 cells assessed as viable cells at 2 times IC50 after 24 hrs by annexin V-FITC/propidium iodide staining-based flow cytometry method (reference value: 86.0%); type: functional
MCF-10A [17] = assay: Induction of apoptosis in human MCF10A cells assessed as early apoptotic cells at 2 times IC50 after 24 hrs by annexin V-FITC/propidium iodide staining-based flow cytometry method (reference value: 0.20%); type: cell-based
HCT-116 [18] = assay: Induction of apoptosis in human HCT116 cells assessed as viable cells at 1 times IC50 after 24 hrs by annexin V-FITC/propidium iodide staining-based flow cytometry method (reference value: 86.0%); type: functional
HCT-116 [19] = assay: Induction of apoptosis in human HCT116 cells accumulation of cleaved PARP1 level at 2 times IC50 after 12 hrs by Western blot analysis; type: functional, cell-based; outline: as §1
HeLa = assay: Cytotoxicity against human HeLa cells assessed as reduction in cell viability after 72 hrs by MTS assay; type: functional, cell-based; outline: as §3
[20] = Induction of apoptosis in human MCF10A cells assessed as viable cells at 2 times IC50 after 24 hrs by annexin V-FITC/propidium iodide staining-based flow cytometry method (reference value: 95.4%); type: cell-based, MCF-10A; conditions: read-out: Activity
[21] = Selectivity index, ratio of IC50 for human MCF10A cells to IC50 for human MCF7 cells; type: toxicity; conditions: MCF10A cells versus MCF7 cells, read-out: Ratio IC50
[22] = Induction of apoptosis in human MCF10A cells assessed as viable cells at 1 times IC50 after 24 hrs by annexin V-FITC/propidium iodide staining-based flow cytometry method (reference value: 95.4%); type: cell-based, MCF-10A; conditions: read-out: Activity
MCF-10A [23] = assay: Induction of apoptosis in human MCF10A cells after 24 hrs by annexin V-FITC/propidium iodide staining-based flow cytometry method; type: cell-based
MCF7 [24] = assay: Cytotoxicity against human MCF7 cells assessed as reduction in cell viability at 20 uM after 72 hrs by MTS assay relative to control; type: functional; outline: as §4
HCT-116 [25] = assay: Induction of apoptosis in human HCT116 cells assessed as necrotic cells at 2 times IC50 after 24 hrs by annexin V-FITC/propidium iodide staining-based flow cytometry method (reference value: 4.8%); type: functional
HCT-116 [26] = assay: Induction of apoptosis in human HCT116 cells after 24 hrs by annexin V-FITC/propidium iodide staining-based flow cytometry method; type: functional, cell-based
HCT-116 [27] = assay: Induction of apoptosis in human HCT116 cells assessed as early apoptotic cells at 2 times IC50 after 24 hrs by annexin V-FITC/propidium iodide staining-based flow cytometry method (reference value: 3.8%); type: functional
HCT-116 [28] = assay: Induction of apoptosis in human HCT116 cells accumulation of cleaved caspase-9 level at 2 times IC50 after 12 hrs by Western blot analysis; type: functional, cell-based; outline: as §1
HCT-116 [29] = assay: Induction of apoptosis in human HCT116 cells after 24 hrs by acridine orange/ethidium bromide staining-based fluorescence microscopic analysis; type: functional, cell-based
MCF-10A [30] = assay: Induction of apoptosis in human MCF10A cells assessed as late apoptotic cells at 1 times IC50 after 24 hrs by annexin V-FITC/propidium iodide staining-based flow cytometry method (reference value: 3.81%); type: cell-based
HCT-116 [31] = assay: Induction of apoptosis in human HCT116 cells assessed as early apoptotic cells at 1 times IC50 after 24 hrs by annexin V-FITC/propidium iodide staining-based flow cytometry method (reference value: 3.8%); type: functional
HCT-116 [32] = assay: Induction of apoptosis in human HCT116 cells accumulation of cleaved caspase-7 level at 2 times IC50 after 12 hrs by Western blot analysis; type: functional, cell-based; outline: as §1
MCF-10A [33] = assay: Induction of apoptosis in human MCF10A cells assessed as necrotic cells at 1 times IC50 after 24 hrs by annexin V-FITC/propidium iodide staining-based flow cytometry method (reference value: 0.57%); type: cell-based

For `COc1ccc(OC)c(C(=O)/C=C/c2nc3ccccc3c(=O)[nH]2)c1`, the Activity (MCF-10A [1]) was 5.38%, the Activity (HCT-116 [2]) was “Active” and the Activity (HCT-116 [3]) was “Dose-dependent effect”. For the same molecule, the IC50 (HCT-116 [4]) was 3.56 µM, the IC50 (HT-29) was 6.18 µM and the Activity (MCF-10A [5]) was 0.87%. For the same molecule, the Activity (HCT-116 [6]) was “Active”, the IC50 (MCF-10A [7]) was 9.81 µM and the Activity (MCF-10A [8]) was 0.3%. For the same molecule, the IC50 (MCF7 [9]) was 4.08 µM, the Activity (HCT-116 [10]) was “Active” and the Activity (HCT-116 [11]) was “>=50%”. For the same molecule, the Activity (HCT-116 [12]) was “Active”, the Activity (HCT-116 [13]) was 29.1% and the IC50 (MDA-MB-231) was 10.6 µM. The Activity (HCT-116 [14]) was 8.9%, the Activity (HCT-116 [15]) was 10.8% and the IC50 (A549) was 12.7 µM. It also gave an Activity (HCT-116 [16]) of 54.3%, an Activity (MCF-10A [17]) of 1.19% and an Activity (HCT-116 [18]) of 78.2%. The Activity (HCT-116 [19]) was “Active”, the IC50 (HeLa) was 8.37 µM and the viability at 24 h, 2 times IC50 [20] was 92.6%. For the same molecule, the selectivity ratio [21] was over 2, the viability at 24 h, 1 times IC50 [22] was 94.4% and the Activity (MCF-10A [23]) was “Dose-dependent effect”. For the same molecule, the Activity (MCF7 [24]) was “>=50%”, the Activity (HCT-116 [25]) was 9.7% and the Activity (HCT-116 [26]) was “Dose-dependent effect”. The Activity (HCT-116 [27]) was 6.9%, the Activity (HCT-116 [28]) was “Active” and the Activity (HCT-116 [29]) was “Dose-dependent effect”. The Activity (MCF-10A [30]) was 4.67%, the Activity (HCT-116 [31]) was 2.1% and the Activity (HCT-116 [32]) was “Active”. It also gave an Activity (MCF-10A [33]) of 0.62%.

— ChEMBL document CHEMBL4325909, “Synthesis and evaluation of chalcone analogues containing a 4-oxoquinazolin-2-yl group as potential anti-tumor agents” (Eur J Med Chem, 2019)
